Structures are written as SMILES. The source made the active and inactive calls. No cut-off for these calls is given here.

The subject of assay [1] is Matrix protein 2 (Influenza A virus), P06821 [V27A]. As to the kind of experiment: Inhibition of Influenza A virus (A/Puerto Rico/8/1934(H1N1)) M2 channel V27A mutant expressed in Xenopus oocytes at 100 uM by two-electrode voltage clamp assay. The format is cell-based. The note with it: Oocyte. Put shortly:
(§1)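 Influenza A/Udorn/72 M2 cDNA, wild type or S31N or V27A mutant made by site-directed mutagenesis, expressed from mRNA microinjected into Xenopus oocytes. Two-electrode voltage clamp recording was done 48–72 h after injection. Compound was applied at pH 5.5 for 2 min once inward current peaked. Residual current was compared with current before application.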

Assay [2] has as its system Matrix protein 2 (Influenza A virus), P06821 [withheld]. As to the kind of experiment: Inhibition of Influenza A virus (A/Puerto Rico/8/1934(H1N1)) M2 channel S31N mutant expressed in Xenopus oocytes at 100 uM by two-electrode voltage clamp assay. The format is cell-based. The conditions noted are these: Oocyte. Put shortly: as §1

With `CC12CC3CC(NCc4ccccc4)(CC(C1)c1ccccc13)C2`, the inhibition result in assay [1] and in assay [2] was “inactive” each time.

As to `CN(C)C12CC3CC(C)(CC(C1)c1ccccc13)C2`, the inhibition result in assay [1] and in assay [2] was “inactive” throughout.

Regarding `CC12CC3CC(N)(CC(C1)c1ccccc13)C2`, the inhibition result in assay [1] and in assay [2] was “inactive” each time.

These data come from ChEMBL document CHEMBL1933044.
